Bioassay records: PubChem, several laboratories
In the library only some 3% were active in any assay of this set; here they are far more common.
PLCg1 inh = PLC-gamma1 (human) inhibition, primary screen. purified PLC-gamma1, fluorogenic substrate, fluorescence. 0.84% of 370,000 active. AID 720700. P19174. inhibition, % at 12.2 µM; in the data active means inhibition above about 9.5%
proKLK7 act = proKLK7 (human) activation, primary screen. P49862. purified proKLK7, EDANS-DABCYL substrate fluorescence; 100% is mature enzyme control, 0% vehicle. activation, % at 7 µM. 0.9% of 370,000 active. AID 652039;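 active means activation above the mean of all tested compounds plus 3 SD, computed per campaign excluding outliers beyond control limits, cut at about 13% in these data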
CendR NRP1 mod = alters CendR peptide binding to human NRP-1; O14786; FAM-RPARPAR peptide binding to NRP-1, fluorescence polarization; inhibition, % at 25 µM; 0.85% of 360,000 active; AID 602438;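 active means inhibition or corrected inhibition above about 18%, plus a signal ratio from 0.5 to 1.5, limit read from the data, passing the limit was not always enough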
DDE Tn6 FP inh = disrupts Tn6 cyclic peptide binding to fibrin D-Dimer-E complex; 0.21% of 370,000 active; inhibition, % at 8.3 µM; P02675; Fibrin DD(E) TRITC-Tn6 fluorescence polarization displacement; AID 720509;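 active means inhibition above a per-campaign cutoff: mean of compounds within control limits plus 3 SD, cut at about 15% in these data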;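 further: 0% = median of all compound wells on the plate and 100% = blocking peptide control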
Target sequence (P02675 whole entry, looked up): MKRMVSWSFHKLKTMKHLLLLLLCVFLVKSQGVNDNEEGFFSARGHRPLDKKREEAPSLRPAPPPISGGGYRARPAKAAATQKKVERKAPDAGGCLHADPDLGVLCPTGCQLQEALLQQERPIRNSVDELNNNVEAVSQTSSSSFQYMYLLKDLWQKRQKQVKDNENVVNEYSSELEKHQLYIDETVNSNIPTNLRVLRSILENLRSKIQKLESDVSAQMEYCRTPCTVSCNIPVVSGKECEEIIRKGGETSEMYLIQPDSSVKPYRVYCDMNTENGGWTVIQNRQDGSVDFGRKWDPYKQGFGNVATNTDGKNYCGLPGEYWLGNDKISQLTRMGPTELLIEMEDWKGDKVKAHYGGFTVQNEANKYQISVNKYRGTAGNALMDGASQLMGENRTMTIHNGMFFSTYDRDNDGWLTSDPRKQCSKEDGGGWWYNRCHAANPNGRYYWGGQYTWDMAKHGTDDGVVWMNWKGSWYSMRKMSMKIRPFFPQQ
Tn7 DDE FP = disrupts Tn7 cyclic peptide binding to fibrin D-Dimer-E complex; P02675; FP displacement of FITC-Tn7 peptide from fibrin DD(E); 0% = median of compound wells per plate; inhibition, % at 8.3 µM; 0.13% of 370,000 active;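 active means inhibition above the mean of compounds falling within the control limits plus 3 SD of them, cut at about 14% in these data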;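 further: 0% = plate median of compound wells and 100% = 10 µM Aha-Tn7 peptide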
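Test system: human clot-derived fibrin DD(E) complex / Quantity: 2 µM final DD(E) protein / Incubation: 10 min plus 3 h, room temperature / Measured by: fluorescence polarization / Benchmarks: high control of 10 µM Aha-Tn7 peptide / Replicates: singlicate testing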
PLC-beta3 inh = blocks human PLC-beta3 enzyme activity; Q01970; Purified PLC-beta3, fluorogenic substrate, fluorescence; inhibition, % at 12.2 µM; 0.18% of 370,000 active; AID 720704; in the data active means inhibition above about 11%;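 further: 0% = median of compound wells on plate and 100% = full blocker control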
KLK7 act conf = proKLK7 activation, confirmation; shares compounds with proKLK7 act; purified proKLK7, EDANS-DABCYL substrate fluorescence; scaled: vehicle 0, mature enzyme 100; activation, % at 7 µM; 68% of 3,200 active;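 active means activation, as change over the incubation, above the mean of all tested compounds plus 3 SD, cut at about 13% in these data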
EDANS interfere = optically interferes with EDANS-DABCYL signal, flagging KLK7 hits; shares compounds with proKLK7 act; EDANS-DABCYL substrate fluorescence interference, no enzyme, 4 h; solvent 0%, active enzyme control 100%; activation, % at 7 µM; 80% of 3,200 active; AID 686952;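 active means activation above the all-compound mean plus 3 SD, ignoring values outside control-based bounds, cut at about 4.8% in these data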;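 further: value is the 4 h activation minus the activation read at time zero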
EDANS interf = counter-screen for kallikrein-7 activators: EDANS-DABCYL interference, dose response; shares compounds with proKLK7 act; EDANS-DABCYL peptide fluorescence interference, no enzyme; EC50, µM; 20% of 250 active; AID 720493;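 active means compounds that raise the fluorescence signal in this interference counterscreen, with EC50 at or below 10 µM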;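 further: intact quenched peptide substrate alone read at 355 nm excitation and 520 nm emission; signal is fluorescence gain from T0 to T4 after four hours at room temperature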
Active calls of the source: *; i = inactive; . = no result given.

SMILES	PLCg1 inh	proKLK7 act	CendR NRP1 mod	DDE Tn6 FP inh	Tn7 DDE FP	PLC-beta3 inh	KLK7 act conf	EDANS interfere	others
O=C(Nc1ccc(O)c(C(=O)O)c1)Oc1ccccc1	-72.1	25.8*	-11.3	-3.4	1.6	-110.6	30.2*	28.0*
CC1CCCCC1NC(=O)c1cc2c(=O)n3ccccc3nc2n1C (configuration not stated)	i	41.5*	2.7	0.7	3.2	i	6.1	3.8
Cc1ccc(OCc2nn3c(C4CCCCC4)nnc3s2)cc1	6.2	-0.1	.	-8.4	6.4	3.1	.	.
CN(C)c1ccccc1-c1cc(NC=O)c2ncc(-c3cccc(C(F)(F)F)c3)n2c1	i	107.0*	123.2	33.6*	-8.2	i	177.7*	144.0*
c1ccc(C2Nc3ccccc3-c3nc4ccccc4n32)cc1 (configuration not stated)	i	66.3*	2.9	-3.6	1.0	i	3.0	5.4*
O=S(=O)(Nc1cccc(-c2cn3cccnc3n2)c1)c1ccccc1	-469.2	70.0*	18.4	-8.7	1.9	-468.4	14.9*	17.7*
Cc1cc(=O)oc2cc(O)cc(OCc3ccccc3)c12	i	35.4*	-8.9	-2.4	0.5	i	65.8*	77.8*
Cc1cc(C)n(CCC(=O)N/N=C/c2ccc(O)cc2)n1	-0.1	-0.9	4.6	2.2	-9.2	3.3	.	.
CCCN1CCN(CCCNC(=O)c2cc3c(=O)[nH]c4ccc(C)cc4c3s2)CC1	-141.6	21.4*	-3.2	9.1	-3.8	-207.1	-16.5	-14.3
O=c1[nH]c(Nc2ccccn2)cc2ccccc12	-223.9	21.5*	44.9*	-2.2	2.6	-355.1	21.4*	20.8*
COc1ccc(N=c2oc3cc(O)ccc3cc2C(=O)NCC2CCCO2)c(OC)c1 (configuration not stated)	i	19.9*	-11.3	5.1	-1.0	i	13.0*	17.1*
COc1ccc(COc2cccnc2N)cc1	-0.6	0.0	6.2	1.8	2.8	-5.2	.	.
Cc1cccc(C)c1N1C(=O)CC(Sc2ccccc2N)C1=O (configuration not stated)	1.7	-1.0	-1.5	-0.4	-5.4	1.5	.	.
CN(C)C(=O)COC(=O)c1cc(Cl)cc(Cl)c1N	i	25.3*	5.6	5.0	-0.7	i	24.3*	30.9*
O=C(c1ccco1)N1CCN(Cc2cc(=O)oc3cc(O)ccc23)CC1	i	90.2*	-11.0	-0.3	-2.3	i	56.8*	68.1*
COc1ccc(S[C@]2(C(=O)NCc3ccccc3)CC(=O)N[C@@H]2c2ccc(OC)cc2)cc1	4.0	-0.8	.	-1.4	5.1	7.4	.	.
O=C(N[C@@H](Cc1ccccc1)C(=O)N1CCC2CCN(S(=O)(=O)c3ccccc3)CC21)[C@@H]1CCCN1 (some centres not stated)	-1.2	0.3	.	-15.7	7.9	1.4	.	.
Cn1c(N)c(C(=O)COC(=O)c2cc(-c3ccco3)nc3ccccc23)c(=O)n(C)c1=O	-13.8	-0.5	-34.0	-6.3	-4.6	-22.0	.	.
CC(C)c1cc(NCCOCCO)n2c(nc3ccccc32)c1C#N	i	54.2*	12.1	-1.2	-2.7	i	52.2*	49.5*
COc1ccc(CN(C)C(=O)C2CCCN(c3nc4ccccc4o3)C2)cc1 (configuration not stated)	-0.7	0.1	.	2.2	0.8	-2.3	.	.
Cc1ccc(-c2cc(C(=O)NCCN3CCOCC3)c3ccccc3n2)o1	i	48.6*	13.9	1.4	-7.4	i	49.4*	66.0*
COc1ccc(S[C@]2(C(=O)N3CCN(C(C)=O)CC3)CC(=O)N(S(=O)(=O)c3ccc(F)cc3)[C@@H]2c2ccc(OC)cc2)cc1	1.8	0.7	.	0.7	-3.8	0.3	.	.
Cc1cccc(C(=O)Nc2ccccc2C(=O)OCC(=O)Nc2ccc(C#N)cc2)c1	-0.8	17.3*	-10.5	2.0	-10.9	-4.7	-0.4	-0.9
CC(C)(C)C(=O)N1CCN(c2ccc([N+](=O)[O-])c(NCc3cccnc3)c2)CC1	6.0	0.4	1.2	1.9	-0.2	4.0	.	.
O=C(c1cccs1)N1CCC(N2CCN(c3ccccc3)CC2)CC1	1.4	0.2	-0.1	-3.7	-1.1	4.9	.	.
SMILES	PLCg1 inh	proKLK7 act	CendR NRP1 mod	DDE Tn6 FP inh	Tn7 DDE FP	PLC-beta3 inh	KLK7 act conf	EDANS interfere	others
CC(C)(C)OC(=O)[C@H](Cc1ccccc1)NC(=O)c1nc[nH]c1C(=O)NC1CCNCC1	3.0	0.2	9.1	2.0	-4.0	1.3	.	.
Cc1c[nH]c2cccc(-c3cccc4ccccc34)c12	-19.8	0.0	.	-5.8	5.6	-32.4	.	.
O=C(NN=Cc1ccc(-c2ccccc2)cc1)c1cc(-c2ccc(Cl)cc2)n[nH]1	-0.3	-1.2	.	9.8	-7.1	6.1	.	.
Cc1ccccc1-n1sc2cc(F)ccc2c1=O	-2.5	0.2	-3.8	-2.1	-2.9	-0.1	.	.
CNc1cncc(-c2cccc(C(=O)N(C)C)c2)n1	i	50.8*	6.7	6.7	-4.6	i	60.2*	63.3*
COc1cc2ccccc2cc1C(=O)OCC(=O)N1CCOCC1	-258.9	15.4*	8.6	14.6	-7.7	-310.1	22.4*	18.7*	EDANS interf=>69.5
Nc1cc(=O)[nH]c(SCC(=O)Nc2ccc(Br)cc2)n1	-0.1	0.1	8.2	0.2	3.1	-2.8	.	.
C[C@@H]1CN([C@@H](C)COC(=O)C(C)(C)C)C(=O)c2cc(NC(=O)Nc3ccccc3)ccc2O[C@@H](C)CCCCO[C@H]1CN(C)S(=O)(=O)c1ccc(F)cc1	3.1	.	.	-16.2	-5.3	4.8	.	.
Cc1ccc(CNC(=S)Nc2ccc3c(c2)c(=O)n(C)n3Cc2cccc(C(F)(F)F)c2)cc1	i	2.1	-5.6	-2.8	-10.9	i	.	.
O=C(CCl)NC1CCCCN(Cc2ccc(OC(F)(F)F)cc2)C1=O (configuration not stated)	-2.0	-0.3	.	-3.8	4.3	2.2	.	.
